For one experiment, the target named is Mu-type opioid receptor (Homo sapiens, UniProt P35372). In words: Displacement of [3H]DAMGO from cloned human mu opioid receptor. On the technique in general: Displacement assays read how much labelled ligand stays bound in the presence of the test substance.
The target of experiment [1] is Kappa-type opioid receptor (Homo sapiens, UniProt P41145). Kind of experiment: Displacement of [3H]U-69593 from cloned human kappa opioid receptor.
Experiment [2] addresses Opioid receptors; mu & delta (Homo sapiens) (UniProt P41143+P35372). In words: Selectivity for delta opioid receptor over mu opioid receptor. The experiment is classed as protein assay.
Experiment [3] deals with Delta-type opioid receptor (Homo sapiens, UniProt P41143). Kind of experiment: Displacement of [3H]DPDPE from cloned human delta opioid receptor.
Experiment [4] addresses Opioid receptors; delta & kappa (Homo sapiens) (UniProt P41145+P41143). Kind of experiment: Selectivity for delta opioid receptor over kappa opioid receptor. In kind it is protein assay.
The species entered for experiment [5] is Mus musculus. Kind of experiment: Anxiolytic activity in mouse assessed as lowest active dose by neonatal ultrasonic vocalization test. In kind it is functional. An outline of the steps: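 Neonatal mice; read-out is the number and duration of ultrasonic calls. The value is the lowest dose tested that gave a statistically significant reduction in calls.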

The species named for experiment [6] is Mus musculus. Kind of experiment: Decrease in duration of immobility in mouse assessed as lowest active dose by tail suspension test.

Chain of Kappa-type opioid receptor (P41145 whole entry): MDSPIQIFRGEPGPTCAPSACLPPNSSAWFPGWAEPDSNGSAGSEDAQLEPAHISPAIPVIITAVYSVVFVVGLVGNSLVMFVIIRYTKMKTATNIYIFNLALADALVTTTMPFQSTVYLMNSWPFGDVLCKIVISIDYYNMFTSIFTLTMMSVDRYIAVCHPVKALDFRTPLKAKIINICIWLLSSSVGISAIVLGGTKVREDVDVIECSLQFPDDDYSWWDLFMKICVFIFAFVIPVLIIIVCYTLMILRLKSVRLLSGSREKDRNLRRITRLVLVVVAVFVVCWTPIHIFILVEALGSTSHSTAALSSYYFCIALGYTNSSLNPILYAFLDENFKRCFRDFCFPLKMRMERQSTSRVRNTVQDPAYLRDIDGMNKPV
Chain of Delta-type opioid receptor (P41143 whole entry): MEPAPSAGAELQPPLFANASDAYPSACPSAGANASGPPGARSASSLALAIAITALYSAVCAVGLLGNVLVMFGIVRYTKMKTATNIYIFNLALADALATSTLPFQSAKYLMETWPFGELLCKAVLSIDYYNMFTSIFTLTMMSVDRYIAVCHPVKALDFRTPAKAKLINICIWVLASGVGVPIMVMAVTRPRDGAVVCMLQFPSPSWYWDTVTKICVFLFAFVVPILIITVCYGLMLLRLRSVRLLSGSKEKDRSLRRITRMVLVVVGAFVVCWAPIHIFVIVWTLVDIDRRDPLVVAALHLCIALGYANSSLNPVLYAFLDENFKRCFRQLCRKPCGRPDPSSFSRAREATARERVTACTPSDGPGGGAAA
Chain of Opioid receptors; delta & kappa (Homo sapiens) (P41143 whole entry, looked up): as the sequence (P41143 whole entry) above
Chain of Opioid receptors; delta & kappa (Homo sapiens) (P41145 whole entry, looked up): as the sequence (P41145 whole entry) above
Chain of Opioid receptors; mu & delta (Homo sapiens) (P35372 whole entry, looked up): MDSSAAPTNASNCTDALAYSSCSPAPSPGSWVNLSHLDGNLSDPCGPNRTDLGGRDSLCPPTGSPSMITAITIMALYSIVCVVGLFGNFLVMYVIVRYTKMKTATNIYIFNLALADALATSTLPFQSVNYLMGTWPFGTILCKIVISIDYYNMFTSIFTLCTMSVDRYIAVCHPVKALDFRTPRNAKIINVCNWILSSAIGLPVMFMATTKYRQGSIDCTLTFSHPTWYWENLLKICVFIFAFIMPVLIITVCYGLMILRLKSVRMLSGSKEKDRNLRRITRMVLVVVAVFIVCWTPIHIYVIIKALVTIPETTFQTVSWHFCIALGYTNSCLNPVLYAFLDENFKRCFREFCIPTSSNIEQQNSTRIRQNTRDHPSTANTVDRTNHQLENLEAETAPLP
Chain of Opioid receptors; mu & delta (Homo sapiens) (P41143 whole entry, looked up): as the sequence (P41143 whole entry) above
Chain of Mu-type opioid receptor (P35372 whole entry): as the sequence (P35372 whole entry, looked up) above

One may read the Ki as a measure of affinity in units of concentration, obtained from inhibition or displacement. Low readings indicate tighter binding, high ones weaker binding. With `O=C(OCc1ccccc1)N1CCC(c2ccccc2)(c2nccn2Cc2ccccc2)CC1`, the Ki on Mu-type opioid receptor is above 0.465 µM; in experiment [1], 0.121 µM.
As to `CCOC(=O)N1CCC(c2ccccc2)(c2nccn2Cc2ccc(F)cc2)CC1`, in experiment [2], the Ratio Ki was above 6.5. Further, the inhibition constant (Ki) was 0.051 µM in experiment [3] and above 0.465 µM at Mu-type opioid receptor.
As for `CCOC(=O)N1CCC(c2ccccc2)(c2nccn2Cc2ccc(O)cc2)CC1`, the Ki is above 0.465 µM at Mu-type opioid receptor and 0.108 µM in experiment [1].
`CCOC(=O)N1CCC(c2ccccc2)(c2nccn2Cc2ccc(C(=O)OC)cc2)CC1`: the figures for the inhibitory constant (Ki) (on Mu-type opioid receptor; in experiment [1]) were above 0.465 µM and 0.025 µM, respectively.
Take `COC(=O)c1ccc(Cn2ccnc2C2(c3ccccc3)CCN(C(=O)c3ccccc3)CC2)cc1`: the values for the Ki (at Mu-type opioid receptor; in experiment [1]) were above 4.65 µM and 0.088 µM, respectively.
Consider `Cc1cc(C)c(C(=O)N2CCC(c3ccccc3)(c3nccn3Cc3ccccc3)CC2)c(C)c1`, for which, in experiment [2], the Ratio Ki was above 37. Besides, the results for the Ki (in experiment [3]; on Mu-type opioid receptor) were 0.125 µM and above 4.65 µM, respectively.
On to `CCOC(=O)N1CCC(c2ccccc2)(c2nccn2Cc2cccc(F)c2)CC1`, for which the figures for the Ki (at Mu-type opioid receptor; in experiment [1]) were above 0.465 µM and above 4.65 µM, respectively.
Taken in the same sequence, the figures for `CC(C)OC(=O)N1CCC(c2ccccc2)(c2nccn2Cc2ccccc2)CC1` were above 0.465 µM and 0.201 µM.
Turning to `CCOC(=O)N1CCC(c2ccccc2)(c2nccn2CC2CCCCC2)CC1`, in experiment [2], the Ratio Ki was above 3.2. Further, the Ki in experiment [3] is 0.147 µM; at Mu-type opioid receptor, above 0.465 µM.
Taken in the same sequence, the figures for `CCOC(=O)N1CCC(c2ccccc2)(c2nccn2Cc2ccccn2)CC1` were above 2.7, 0.173 µM and above 0.465 µM.
Consider `O=C(Cc1ccccc1)N1CCC(c2ccccc2)(c2nccn2Cc2ccccc2)CC1`, for which the Ki on Mu-type opioid receptor was above 0.465 µM.
Take `CC(C)(C)OC(=O)N1CCC(c2ccccc2)(c2nccn2Cc2ccccc2)CC1`: the Ki is above 0.465 µM on Mu-type opioid receptor and 0.084 µM in experiment [1].
On to `CCOC(=O)N1CCC(c2ccccc2)(c2nccn2C/C=C/c2ccccc2)CC1`, for which the Ratio Ki in experiment [2] was above 1.6. The figures for the Ki (in experiment [3]; at Mu-type opioid receptor) were 0.28 µM and above 0.465 µM, respectively.
Take `COC(=O)N1CCC(c2ccccc2)(c2nccn2Cc2ccccc2)CC1`: the inhibitory constant (Ki) at Mu-type opioid receptor was above 4.65 µM.
On to `CC(C)C(=O)N1CCC(c2ccccc2)(c2nccn2Cc2ccccc2)CC1`, for which the Ratio Ki in experiment [2] is above 10; in experiment [4], 13. The Ki in experiment [3] was 0.048 µM; on Mu-type opioid receptor, above 0.465 µM; in experiment [1] it was 0.621 µM.
Regarding `CC(c1ccccc1)n1ccnc1C1(c2ccccc2)CCN(C(=O)c2ccccc2)CC1` (stereo not drawn), the Ki on Mu-type opioid receptor is above 4.65 µM; in experiment [1], 0.334 µM.
With `O=C(c1ccccc1)N1CCC(c2ccccc2)(c2nccn2Cc2ccccc2)CC1`, the Activity in the experiment listed under Mus musculus [5] was below 1 mg/kg; in the experiment filed under Mus musculus [6] it was 10 mg/kg. The Ki at Mu-type opioid receptor was above 4.65 µM; in experiment [1], 0.124 µM.
On to `Cc1cc(C)cc(C(=O)N2CCC(c3ccccc3)(c3nccn3Cc3ccccc3)CC2)c1`, for which the inhibition constant Ki is above 0.465 µM at Mu-type opioid receptor and 0.284 µM in experiment [1].
Regarding `CCCOC(=O)N1CCC(c2ccccc2)(c2nccn2Cc2ccccc2)CC1`, the Ki at Mu-type opioid receptor was above 0.465 µM; in experiment [1] it was above 4.65 µM.
Consider `COC(=O)c1cccc(Cn2ccnc2C2(c3ccccc3)CCN(C(=O)c3ccccc3)CC2)c1`, for which, in experiment [2], the Ratio Ki was above 5.5. The Ki in experiment [3] is 0.085 µM; on Mu-type opioid receptor, above 0.465 µM.
In the case of `CCOC(=O)N1CCC(c2ccccc2)(c2nccn2C(C)c2ccccc2)CC1` (stereo not drawn), the Ki on Mu-type opioid receptor is above 0.465 µM; in experiment [1] it was 0.062 µM.
Consider `COCC(=O)N1CCC(c2ccccc2)(c2nccn2Cc2ccc(C(=O)OC)cc2)CC1`, for which the inhibition constant (Ki) at Mu-type opioid receptor was above 4.65 µM; in experiment [1], 0.065 µM.
Consider `CCN(CC)C(=O)c1ccc(Cn2ccnc2C2(c3ccccc3)CCN(C(=O)c3ccccc3)CC2)cc1`, for which the Ratio Ki in experiment [2] was above 29. The values for the Ki (in experiment [3]; at Mu-type opioid receptor) were 0.158 µM and above 4.65 µM, respectively.
As for `CCCCOC(=O)N1CCC(c2ccccc2)(c2nccn2Cc2ccccc2)CC1`, the Ki at Mu-type opioid receptor is above 0.465 µM; in experiment [1], 0.188 µM.
Compound `CC(C)(C)C(=O)N1CCC(c2ccccc2)(c2nccn2Cc2ccccc2)CC1` came in with a Ki at Mu-type opioid receptor above 4.65 µM.
Consider `CCOC(=O)N1CCC(c2ccccc2)(c2nccn2Cc2ccc3ccccc3c2)CC1`, for which the Ratio Ki in experiment [2] is above 0.7; in experiment [4], 4.8. In addition, the Ki in experiment [3] was 0.642 µM; on Mu-type opioid receptor it was above 0.465 µM; in experiment [1] it was 3.12 µM.
With `CCOC(=O)N1CCC(c2ccccc2)(c2nccn2Cc2cccc(OC)c2)CC1`, the inhibition constant (Ki) is above 4.65 µM at Mu-type opioid receptor and 0.366 µM in experiment [1].
`CCC(=O)N1CCC(c2ccccc2)(c2nccn2Cc2ccccc2)CC1` showed a Ki on Mu-type opioid receptor above 0.465 µM.
Turning to `CCOC(=O)N1CCC(c2ccccc2)(c2nccn2Cc2ccc(OC)cc2)CC1`, the Ki on Mu-type opioid receptor was above 4.65 µM; in experiment [1], 0.201 µM.
For the compound `COCC(=O)N1CCC(c2ccccc2)(c2nccn2C(C)c2ccccc2)CC1` (stereo not drawn), the Ki (at Mu-type opioid receptor; in experiment [1]) was above 4.65 µM in each case.
For the compound `O=C(c1cc(C(F)(F)F)cc(C(F)(F)F)c1)N1CCC(c2ccccc2)(c2nccn2Cc2ccccc2)CC1`, in experiment [2], the Ratio Ki is above 16. The Ki in experiment [3] was 0.029 µM; at Mu-type opioid receptor, above 0.465 µM.
For the compound `COCC(=O)N1CCC(c2ccccc2)(c2nccn2Cc2ccccc2)CC1`, the Ki is above 0.465 µM at Mu-type opioid receptor and 0.622 µM in experiment [1].
In the case of `CCOC(=O)N1CCC(c2ccccc2)(c2nccn2Cc2ccccc2)CC1`, the results for the Activity in the experiment listed under Mus musculus [5] and in the experiment listed under Mus musculus [6] were 10 mg/kg and 30 mg/kg, respectively.
Take `O=C(OC1CCCCC1)N1CCC(c2ccccc2)(c2nccn2Cc2ccccc2)CC1`: the Ratio Ki was above 63 in experiment [2] and 16 in experiment [4]. The Ki in experiment [3] was 0.0074 µM; at Mu-type opioid receptor, above 0.465 µM; in experiment [1] it was 0.121 µM.
As for `CC(=O)N1CCC(c2ccccc2)(c2nccn2Cc2ccccc2)CC1`, the Ki on Mu-type opioid receptor was above 0.465 µM; in experiment [1], 1.01 µM.
As to `O=C(C1CC1)N1CCC(c2ccccc2)(c2nccn2Cc2ccccc2)CC1`, in experiment [2], the Ratio Ki was above 20. For the same compound, the results for the Ki (in experiment [3]; at Mu-type opioid receptor) were 0.023 µM and above 0.465 µM, respectively.

(Values after ChEMBL document CHEMBL1149528, “4-Phenyl-4-[1H-imidazol-2-yl]-piperidine derivatives as non-peptidic selective delta-opioid agonists with potential anxiolytic/antidepressant properties. Part 2” (Bioorg Med Chem Lett, 2007).)
